{
  "source": "paper PMC5713684",
  "about": "(International Journal of Nanomedicine, 2017)",
  "key": {"[1]": {"test": "Ghrl-stability evaluation", "assay_type": "physicochemical", "conditions": "Ghrl 1 mg/mL, physiological pH, 4–60°C, up to 48 hours, HPLC/UV", "summary_of_the_method": "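Ghrelin at 1 mg/mL was held at 4, 25, 37 and 60°C in water, PBS pH 7.4, HBSS pH 7.4 and pharmacopoeial buffers from pH 2 to 10.4 (PBS, acetate, phosphate, boric acid, borate). Samples were drawn at 0.5–6, 24 and 48 h. Remaining peptide was quantified by reversed-phase HPLC/UV on an ODS column at 37°C, using water/acetonitrile mobile phases with 0.1% TFA.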"}, "[2]": {"conditions": "cited from earlier work"}, "[3]": {"test": "Isothermal titration calorimetry of Ghrl with AL-free", "assay_type": "binding", "conditions": "ITC, AL-free 10 mg/mL injected into Ghrl 1 mg/mL, PBS pH 7.4, 26°C, mean of n=2", "summary_of_the_method": "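Empty anionic liposomes (10 mg/mL in PBS pH 7.4) were injected stepwise into ghrelin (1 mg/mL in PBS) in the measuring cell. Each injection lasted 14.5 s, with 600 s spacing until steady state. Solutions were degassed beforehand, water served as reference and stirring was 300 rpm. A PBS-only blank was titrated. Heats were fitted to a cumulative model for K, ΔG, ΔH and TΔS. The titration was done twice and averaged.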"}, "[4]": {"conditions": "human plasma; cited from earlier work"}},
  "note": "No end group written: not given here. *: point of attachment. Octanoyl = CCCCCCCC(=O)*",
  "data": [
    {"substance": "ghrelin (GSS(Octanoyl)FLSPEHQRVQQRKESKKPPAKLQPR; UniProt Q9UBU3 24-51, looked up) [Ghrl]", "values": [
      {"measurement": "Stability of Ghrl on prolonged heating", "setting": "[1]", "value": "without any degradation"},
      {"measurement": "isoelectric point", "setting": "[2]", "value": 11.5},
      {"measurement": "Binding coefficient K", "setting": "[3]", "value": 0.875, "unit": "mM⁻¹"},
      {"measurement": "plasmatic half-life t½", "setting": "[4]", "value": "9 to 13", "unit": "min"}
    ]}
  ]
}
